From PMC4969713 (Journal of Alzheimer's Disease, 2016)
Several values for one entry are separate records, joined by “and”; a condition that tells them apart may be missing. Equal entries are not always repeated. Entries after “also recorded” stand apart in the source; their conditions may differ. Structures can show the parent of a compound that is named as a salt. Where two headings read alike, the source gives them in different places.

Experiments:
[1] = Stability in monkey blood plasma; assay type: in vitro ADME; conditions: 30-min incubation, room temperature
[2] = system: Salmonella typhimurium strains: TA98, TA1535, and TA1537; assay: Ames MPF test; assay type: cell-based; conditions: AVN-101 highest concentration 50μM
Method in brief: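 Run per kit manual in the Ames MPF fluctuation format with histidine-dependent strains TA98, TA1535 and TA1537. Test compound reached a highest concentration of 50 μM. Strain-specific positive controls: 4-nitro-o-phenylenediamine 15 μg/mL (TA98), sodium azide 2 μg/mL (TA1535), 9-aminoacridine 50 μg/mL (TA1537). Reverse mutation rate recorded.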

hKv4.3-hKCh1P2.2 (Ito) = hKv4.3-hKCh1P2.2 (Ito) (Homo sapiens, UniProt Q9UK17); assay: Cardiac channel inhibition, Ito; assay type: cell-based
Adrenergic α2A = Adrenergic α2A (Homo sapiens, UniProt P08913); assay: Radioligand competition, adrenergic α2A; assay type: binding; conditions: Ki
5-HT7 receptor [3] = target: T1, 5-HT7 receptor (Homo sapiens, UniProt P34969); conditions: Table 2; cited from earlier work
[4] = Pharmacokinetics in Wistar rats, IV/IP/PO; assay type: in vivo; conditions: for Fabs: based on AUC0 ⟶240; for Cmax / Tmax / half-life / k el / AUC: Wistar, rat, plasma, 5 mg/kg
Adrenergic α1B = Adrenergic α1B (Homo sapiens, UniProt P35368); assay: Radioligand competition, adrenergic α1B; assay type: binding
[5] = Brain/plasma/CSF distribution in Sprague Dawley rats; assay type: in vivo
5-HT7 receptor [6] = target: T1, 5-HT7 receptor; assay: Radioligand binding competition, 5-HT7
dopamine transporter = dopamine transporter (Homo sapiens, UniProt Q01959); assay: Target panel binding, dopamine transporter
[7] = Pharmacokinetics in mice, IP; assay type: in vivo; conditions: mouse, blood
histamine H2 receptor = histamine H2 receptor (Homo sapiens, UniProt P25021); assay: Radioligand binding competition, histamine H2
male BALB/c mice = assay: Novel object recognition, scopolamine-induced; assay type: in vivo; conditions: 1.0 mg/kg scopolamine; memantine 10 mg/kg; SB-742457 0.2 or 1.0 mg/kg
Method in brief: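 All drugs were dissolved in saline and given IP; control animals received saline vehicle. Each group had at least 8 male BALB/c mice. Read-out was novel object recognition index, reported as mean ± SE.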

muscarinic M2 receptor = muscarinic M2 receptor (Homo sapiens, UniProt P08172); assay: Target panel binding, muscarinic M2
5-HT5A receptor = 5-HT5A receptor (Homo sapiens, UniProt P47898); assay: Radioligand binding competition, 5-HT5A
5-HT1A receptor = 5-HT1A receptor (Homo sapiens, UniProt P08908); assay: Radioligand binding competition, 5-HT1A
histamine H3 receptor = histamine H3 receptor (Homo sapiens, UniProt Q9Y5N1); assay: Radioligand binding competition, histamine H3
[8] = Sprague Dawley, rat, CSF, iv, 2 mg/kg
[9] = Sprague Dawley, rat, brain, iv, 2 mg/kg
[10] = Sprague Dawley, rat, plasma, iv, 2 mg/kg

T1 sequence (P34969 whole entry): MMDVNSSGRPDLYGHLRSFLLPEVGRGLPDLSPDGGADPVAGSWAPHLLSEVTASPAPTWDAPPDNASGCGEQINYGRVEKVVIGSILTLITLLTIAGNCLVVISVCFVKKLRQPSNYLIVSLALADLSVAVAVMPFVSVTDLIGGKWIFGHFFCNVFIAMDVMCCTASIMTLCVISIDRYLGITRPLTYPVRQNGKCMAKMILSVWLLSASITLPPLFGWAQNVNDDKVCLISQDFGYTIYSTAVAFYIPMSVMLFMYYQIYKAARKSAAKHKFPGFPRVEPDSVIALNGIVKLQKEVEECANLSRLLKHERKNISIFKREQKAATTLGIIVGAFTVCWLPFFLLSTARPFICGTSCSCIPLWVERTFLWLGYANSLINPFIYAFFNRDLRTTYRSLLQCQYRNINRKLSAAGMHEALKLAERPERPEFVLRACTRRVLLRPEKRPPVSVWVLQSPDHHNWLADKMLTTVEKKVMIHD
Chain of histamine H3 receptor (Q9Y5N1 whole entry, species assumed): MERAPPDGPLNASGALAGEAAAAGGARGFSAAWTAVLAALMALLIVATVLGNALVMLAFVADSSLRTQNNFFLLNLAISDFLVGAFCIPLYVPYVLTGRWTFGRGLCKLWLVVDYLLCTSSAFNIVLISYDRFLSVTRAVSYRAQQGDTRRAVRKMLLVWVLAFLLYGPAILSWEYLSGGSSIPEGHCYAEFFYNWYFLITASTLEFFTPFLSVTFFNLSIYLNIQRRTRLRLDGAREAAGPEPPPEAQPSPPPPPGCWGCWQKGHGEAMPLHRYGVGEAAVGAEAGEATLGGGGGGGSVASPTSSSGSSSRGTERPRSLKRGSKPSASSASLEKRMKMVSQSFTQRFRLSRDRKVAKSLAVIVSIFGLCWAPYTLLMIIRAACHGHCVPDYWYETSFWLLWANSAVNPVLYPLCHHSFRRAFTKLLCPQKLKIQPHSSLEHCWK
Chain of hKv4.3-hKCh1P2.2 (Ito) (Q9UK17 whole entry): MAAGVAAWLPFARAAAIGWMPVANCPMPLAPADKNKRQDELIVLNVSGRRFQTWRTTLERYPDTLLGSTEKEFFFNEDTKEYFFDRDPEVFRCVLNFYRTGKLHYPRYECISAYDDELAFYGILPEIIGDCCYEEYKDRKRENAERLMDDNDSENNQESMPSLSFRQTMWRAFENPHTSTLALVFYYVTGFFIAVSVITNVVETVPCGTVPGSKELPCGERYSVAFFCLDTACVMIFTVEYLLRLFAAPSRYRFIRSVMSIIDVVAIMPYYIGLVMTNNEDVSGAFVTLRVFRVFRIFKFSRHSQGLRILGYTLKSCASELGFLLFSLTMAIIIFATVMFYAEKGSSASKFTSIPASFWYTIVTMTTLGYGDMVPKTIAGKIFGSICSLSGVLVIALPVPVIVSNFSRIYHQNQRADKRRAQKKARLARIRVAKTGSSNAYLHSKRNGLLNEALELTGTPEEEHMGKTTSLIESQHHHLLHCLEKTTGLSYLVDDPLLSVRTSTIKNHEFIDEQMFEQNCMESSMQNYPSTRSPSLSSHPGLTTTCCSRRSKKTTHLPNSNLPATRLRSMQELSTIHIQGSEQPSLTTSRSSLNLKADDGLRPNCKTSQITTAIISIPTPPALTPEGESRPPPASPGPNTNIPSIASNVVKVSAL
Chain of Adrenergic α1B (P35368 whole entry): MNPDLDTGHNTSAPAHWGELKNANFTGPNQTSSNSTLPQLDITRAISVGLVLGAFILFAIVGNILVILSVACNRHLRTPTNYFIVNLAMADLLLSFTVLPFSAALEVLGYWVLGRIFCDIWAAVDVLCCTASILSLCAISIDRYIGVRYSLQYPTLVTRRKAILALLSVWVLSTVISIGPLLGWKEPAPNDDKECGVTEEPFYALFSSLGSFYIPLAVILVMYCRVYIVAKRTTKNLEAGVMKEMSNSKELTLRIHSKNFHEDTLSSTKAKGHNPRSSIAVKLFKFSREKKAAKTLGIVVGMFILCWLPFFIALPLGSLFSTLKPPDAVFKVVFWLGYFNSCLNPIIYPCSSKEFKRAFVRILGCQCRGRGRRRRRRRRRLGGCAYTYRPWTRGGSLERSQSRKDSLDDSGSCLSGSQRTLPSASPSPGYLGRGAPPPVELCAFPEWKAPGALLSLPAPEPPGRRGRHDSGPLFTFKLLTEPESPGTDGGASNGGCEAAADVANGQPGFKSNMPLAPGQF
Chain of muscarinic M2 receptor (P08172 whole entry): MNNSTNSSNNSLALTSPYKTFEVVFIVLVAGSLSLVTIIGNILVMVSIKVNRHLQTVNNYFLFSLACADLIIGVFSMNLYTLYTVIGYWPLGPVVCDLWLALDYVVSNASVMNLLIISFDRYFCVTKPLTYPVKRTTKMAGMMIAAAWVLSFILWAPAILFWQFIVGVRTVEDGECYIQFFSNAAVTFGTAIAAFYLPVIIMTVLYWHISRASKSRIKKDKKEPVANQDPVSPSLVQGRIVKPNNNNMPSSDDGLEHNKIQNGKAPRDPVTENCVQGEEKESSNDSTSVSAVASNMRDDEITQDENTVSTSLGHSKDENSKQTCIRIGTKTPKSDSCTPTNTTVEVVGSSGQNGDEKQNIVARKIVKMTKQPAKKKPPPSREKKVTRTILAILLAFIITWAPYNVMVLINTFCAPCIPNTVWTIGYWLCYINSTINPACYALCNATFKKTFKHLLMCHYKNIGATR
Chain of Adrenergic α2A (P08913 whole entry): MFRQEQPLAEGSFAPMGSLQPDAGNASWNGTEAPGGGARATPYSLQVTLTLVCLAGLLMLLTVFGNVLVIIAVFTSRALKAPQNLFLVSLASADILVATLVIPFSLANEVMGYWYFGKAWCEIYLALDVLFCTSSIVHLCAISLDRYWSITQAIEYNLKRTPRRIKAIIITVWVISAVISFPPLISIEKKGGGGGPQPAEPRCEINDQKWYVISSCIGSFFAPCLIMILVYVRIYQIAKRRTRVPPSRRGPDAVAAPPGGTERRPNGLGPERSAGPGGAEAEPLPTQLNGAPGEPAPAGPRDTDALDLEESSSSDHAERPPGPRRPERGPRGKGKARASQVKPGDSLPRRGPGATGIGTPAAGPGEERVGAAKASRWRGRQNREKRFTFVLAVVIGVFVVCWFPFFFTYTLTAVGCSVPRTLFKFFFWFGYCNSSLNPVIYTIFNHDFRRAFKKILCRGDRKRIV
Chain of dopamine transporter (Q01959 whole entry): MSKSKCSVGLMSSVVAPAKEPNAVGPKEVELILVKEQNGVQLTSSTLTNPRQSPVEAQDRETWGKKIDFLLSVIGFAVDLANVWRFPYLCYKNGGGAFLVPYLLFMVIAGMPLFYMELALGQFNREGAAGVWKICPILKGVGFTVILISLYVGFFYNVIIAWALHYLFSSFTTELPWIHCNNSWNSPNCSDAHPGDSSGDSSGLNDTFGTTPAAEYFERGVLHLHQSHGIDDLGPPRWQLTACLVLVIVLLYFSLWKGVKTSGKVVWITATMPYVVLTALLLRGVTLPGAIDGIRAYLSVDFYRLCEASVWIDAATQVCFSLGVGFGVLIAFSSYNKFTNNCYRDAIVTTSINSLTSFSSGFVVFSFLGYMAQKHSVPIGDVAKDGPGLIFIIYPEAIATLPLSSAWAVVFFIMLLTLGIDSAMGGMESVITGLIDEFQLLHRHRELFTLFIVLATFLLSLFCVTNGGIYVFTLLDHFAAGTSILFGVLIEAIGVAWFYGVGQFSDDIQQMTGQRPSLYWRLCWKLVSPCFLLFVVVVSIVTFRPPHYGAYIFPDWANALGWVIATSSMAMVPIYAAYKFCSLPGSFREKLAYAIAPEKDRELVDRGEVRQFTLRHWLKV
Chain of 5-HT5A receptor (P47898 whole entry): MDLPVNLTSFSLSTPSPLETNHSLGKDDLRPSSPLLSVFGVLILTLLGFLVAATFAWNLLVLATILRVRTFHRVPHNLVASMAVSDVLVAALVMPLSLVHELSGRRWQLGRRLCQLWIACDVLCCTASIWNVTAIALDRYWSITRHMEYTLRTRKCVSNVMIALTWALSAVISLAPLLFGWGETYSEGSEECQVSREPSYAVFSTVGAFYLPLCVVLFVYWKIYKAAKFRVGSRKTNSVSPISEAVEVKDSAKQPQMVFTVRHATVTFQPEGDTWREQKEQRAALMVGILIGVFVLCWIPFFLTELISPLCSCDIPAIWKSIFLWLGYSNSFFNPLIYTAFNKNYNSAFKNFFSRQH
Chain of 5-HT1A receptor (P08908 whole entry): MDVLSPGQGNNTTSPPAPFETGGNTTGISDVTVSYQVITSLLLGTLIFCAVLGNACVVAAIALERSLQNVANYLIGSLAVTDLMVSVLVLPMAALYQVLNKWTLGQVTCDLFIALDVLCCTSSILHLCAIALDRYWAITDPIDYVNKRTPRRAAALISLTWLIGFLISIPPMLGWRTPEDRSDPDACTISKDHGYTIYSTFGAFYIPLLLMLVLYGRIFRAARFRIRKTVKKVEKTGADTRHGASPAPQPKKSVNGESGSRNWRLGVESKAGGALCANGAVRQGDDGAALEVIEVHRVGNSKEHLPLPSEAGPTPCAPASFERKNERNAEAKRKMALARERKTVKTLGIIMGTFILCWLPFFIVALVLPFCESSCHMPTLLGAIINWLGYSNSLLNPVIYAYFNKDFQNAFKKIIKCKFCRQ
Chain of histamine H2 receptor (P25021 whole entry): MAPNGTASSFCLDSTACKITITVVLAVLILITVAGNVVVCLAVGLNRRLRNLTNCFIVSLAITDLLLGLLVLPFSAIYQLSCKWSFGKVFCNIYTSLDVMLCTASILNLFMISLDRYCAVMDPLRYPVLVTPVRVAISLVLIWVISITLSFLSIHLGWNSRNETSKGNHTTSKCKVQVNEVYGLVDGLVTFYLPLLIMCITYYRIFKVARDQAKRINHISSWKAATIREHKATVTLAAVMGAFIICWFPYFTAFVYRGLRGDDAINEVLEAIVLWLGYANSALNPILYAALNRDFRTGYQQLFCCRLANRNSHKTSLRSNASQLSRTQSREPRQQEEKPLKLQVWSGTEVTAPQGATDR

For `Cc1ccc2c(c1)c1c(n2CCc2ccccc2)CCN(C)C1` [AVN-101, 2,8-dimethyl-5-penethyl-2,3,4,5-tetra-hydro-1h-pyrido[[4,3-B]]indole hydrochloride], the “residual amount of original compound” value [1] was 45%, the “mutagenicity (reverse mutation rate)” value [2] was “produced no mutagenesis” and the IC50 (hKv4.3-hKCh1P2.2 (Ito)) was 14800 nM. The inhibition at 31.6 µM (hKv4.3-hKCh1P2.2 (Ito); read-out: % Inhibition at 31.6μM) was 66%, the Ki (Adrenergic α2A) was 0.41 to 3.6 nM and the Ki (5-HT7 receptor [3]) was 0.153 nM. For the same compound, the Fabs ([4]; IP 5 mg/kg) was 26.3%, the Fabs ([4]; PO 5 mg/kg) was 8.5% and the Cmax ([4]; ip) was 278 ng/mL. The Tmax ([4]; ip) was 5 min, the half-life ([4]; ip) was 177 min and the k el ([4]; ip) was 6.5e-05 s⁻¹. For the same compound, the AUC ([4]; ip, AUC0 ⟶240, IP 5 mg/kg) was 1900 ng·h/mL, the AUC ([4]; ip, AUC0 ⟶∞, IP 5 mg/kg) was 2830 ng·h/mL and the Cmax ([4]; iv) was 847 ng/mL. It also gave a Tmax ([4]; iv) of 5 min, a half-life ([4]; iv) of 57.5 min and a k el ([4]; iv) of 0.000202 s⁻¹. It also gave an AUC ([4]; iv, AUC0 ⟶240, IV 5 mg/kg) of 721 ng·h/mL, an AUC ([4]; iv, AUC0 ⟶∞, IV 5 mg/kg) of 7530 ng·h/mL and a Cmax ([4]; po) of 50 ng/mL. It also gave a Tmax ([4]; po) of 5 min, a half-life ([4]; po) of 117 min and a k el ([4]; po) of 9.83e-05 s⁻¹. The AUC ([4]; po, AUC0 ⟶240, PO 5 mg/kg) was 614 ng·h/mL, the AUC ([4]; po, AUC0 ⟶∞, PO 5 mg/kg) was 810 ng·h/mL and the Ki (Adrenergic α1B) was 9.4 nM. The “binding to blood cells” value ([5]; IV 2 mg/kg, 5 min after injection) was “low binding capacity”, the Vss_obs ([5]; Plasma, IV 2 mg/kg) was 11.6136 L/kg and the AUC(0-inf) [5, 8] was 31.7 ng·h/mL. The AUC(0-t) [5, 8] was 25.3 ng·h/mL, the Cmax [5, 8] was 11 ng/mL and the half-life [5, 8] was 97.5 min. For the same compound, the k el [5, 8] was 0.000118 s⁻¹, the AUC(0-inf) [5, 9] was 8960 ng·h/mL and the AUC(0-t) [5, 9] was 8000 ng·h/mL. It also gave a Cmax [5, 9] of 4660 ng/mL, a Tmax [5, 9] of 4.8 min and a half-life [5, 9] of 75.7 min. The k el [5, 9] was 0.000153 s⁻¹, the AUC(0-inf) [5, 10] was 522 ng·h/mL and the AUC(0-t) [5, 10] was 376 ng·h/mL. The C0 [5, 10] was 308 ng/mL, the Cmax [5, 10] was 274 ng/mL and the Tmax [5, 10] was 4.98 min. It also gave a Vd [5, 10] of 13.2 L/kg, a clearance [5, 10] of 63.9 mL/min/kg and a half-life [5, 10] of 143 min. For the same compound, the k el [5, 10] was 8e-05 s⁻¹, the IC50 (5-HT7 receptor [6]) was 0.28 nM and the “affinity higher than SB-742457” value (5-HT7 receptor [6]) was ~4 orders of magnitude. The binding (dopamine transporter) was “does not bind”, the Cmax ([7]; 0.05 mg/kg) was 1.9 ng/mL and the Tmax ([7]; 0.05 mg/kg) was 5 min. The half-life ([7]; 0.05 mg/kg) was 10.5 min, the AUC ([7]; 0.05 mg/kg, AUC0 - >t, IP 0.05 mg/kg) was 0.487 ng·h/mL and the AUC ([7]; 0.05 mg/kg, AUC0 - >∞, IP 0.05 mg/kg) was 0.498 ng·h/mL. For the same compound, the Cmax ([7]; 0.2 mg/kg) was 5 ng/mL, the Tmax ([7]; 0.2 mg/kg) was 15 min and the half-life ([7]; 0.2 mg/kg) was 58 min. For the same compound, the AUC ([7]; 0.2 mg/kg, AUC0 - >t, IP 0.2 mg/kg) was 5.65 ng·h/mL, the AUC ([7]; 0.2 mg/kg, AUC0 - >∞, IP 0.2 mg/kg) was 6.08 ng·h/mL and the Cmax ([7]; 1 mg/kg) was 23 ng/mL. For the same compound, the Tmax ([7]; 1 mg/kg) was 15 min, the half-life ([7]; 1 mg/kg) was 81 min and the AUC ([7]; 1 mg/kg, AUC0 - >t, IP 1.0 mg/kg) was 25.9 ng·h/mL. For the same compound, the AUC ([7]; 1 mg/kg, AUC0 - >∞, IP 1.0 mg/kg) was 32 ng·h/mL, the half-life ([7]; 2 mg/kg) was 130 min and the Cmax ([7]; 5 mg/kg) was 198 ng/mL. The Tmax ([7]; 5 mg/kg) was 5 min, the concentration at 5 min ([7]; 5 mg/kg) was roughly 650 nM and the half-life ([7]; 5 mg/kg) was 136 min. For the same compound, the AUC ([7]; 5 mg/kg, AUC0 - >t, IP 5.0 mg/kg) was 184 ng·h/mL, the AUC ([7]; 5 mg/kg, AUC0 - >∞, IP 5.0 mg/kg) was 274 ng·h/mL and the Ki (histamine H2 receptor) was 89 nM. For the same compound, the “effect on deficit in novel object recognition” value (male BALB/c mice) was “partially reverse”, the binding (muscarinic M2 receptor) was “does not bind” and the Blood plasma concentration (Dogs (beagles); 0.05 mg/kg IV infusion) was 140 nM and 140 ± 20 nM. The “femoral SBP, down” value (Dogs (beagles); 0.5 mg/kg) was 13%, the Blood plasma concentration (Dogs (beagles); 0.5 mg/kg IV infusion) was 990 nM and 990 ± 40 nM and the “femoral SBP, down” value (Dogs (beagles); 0.5 mg/kg, p < 0.05) was 17 mm Hg. For the same compound, the “femoral SBP, down” value (Dogs (beagles); 2 mg/kg) was 16%, the Blood plasma concentration (Dogs (beagles); 2 mg/kg IV infusion) was 3280 nM and 3280 ± 300 nM and the “shortening of QT” value (Dogs (beagles); 2.0 mg/kg, at 30 min) was 15%. The “shortening of QTcV” value (Dogs (beagles); 2.0 mg/kg, at 30 min) was 8%, the “femoral SBP, down” value (Dogs (beagles); 2 mg/kg, p < 0.05) was 21 mm Hg and the “HR, up” value (Dogs (beagles); 10 mg/kg) was 164%. The “aortic DBP, down” value (Dogs (beagles); 10 mg/kg) was 13%, the “femoral BF, up” value (Dogs (beagles); 10 mg/kg) was 27% and the “femoral DBP, down” value (Dogs (beagles); 10 mg/kg) was 17%. For the same compound, the “femoral SBP, down” value (Dogs (beagles); 10 mg/kg) was 11%, the “left ventricular DBP, down” value (Dogs (beagles); 10 mg/kg) was 40% and the “reduction in QT” value (Dogs (beagles); 10.0 mg/kg) was 30%. For the same compound, the “reduction in QTcV” value (Dogs (beagles); 10.0 mg/kg) was 13%, the Blood plasma concentration (Dogs (beagles); 10 mg/kg IV infusion) was 11100 nM and 11100 ± 2150 nM and the “HR, up” value (Dogs (beagles); 10 mg/kg, p < 0.001) was 118 bpm. The “aortic DBP, down” value (Dogs (beagles); 10 mg/kg, p < 0.05) was 9 mmHg, the “femoral BF, up” value (Dogs (beagles); 10 mg/kg, p < 0.05) was 35 mL/min and the “femoral DBP, down” value (Dogs (beagles); 10 mg/kg, p < 0.05) was 12 mm Hg. For the same compound, the “left ventricular DBP, down” value (Dogs (beagles); 10 mg/kg, p < 0.05) was 2 mmHg, the “femoral SBP, down” value (Dogs (beagles); 10 mg/kg, p > 0.05) was 15 mm Hg and the Ki (5-HT5A receptor) was 20.8 nM. For the same compound, the Ki (5-HT1A receptor) was greater than 30 nM and the binding (histamine H3 receptor) was “totally inactive; also recorded: does not bind”.
